Laboratory results published in ChEMBL document CHEMBL1154615, “Hydroxamates: relationships between structure and plasma stability” (J Med Chem, 2009).

Columns and labels:
[1] = Stability in potassium phosphate buffer at pH 7.4; assay type: physicochemical
[2] = (§1) Metabolic stability in Sprague-Dawley rat plasma at 10 uM by LC-MS/MS analysis; assay type: ADME, cell-free; conditions: Sprague-Dawley
Procedure, shortened: (§2)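 Pooled mixed-gender Sprague Dawley lithium-heparin rat plasma, 80 µL per time point in duplicate. Plasma is pre-incubated 5 min at 37 °C, then 30 min with 2 mM PMSF (final) where applied. Compound is added to 10 µM final in 1% DMSO. Quantified by LC-MSMS (MRM or SIM) against an internal standard with a per-compound calibration curve. Result is reported as t1/2.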

[3] = tested on: Plasma; assay: (§3) Metabolic stability in Sprague-Dawley rat plasma at 10 uM by LC-MS/MS analysis in presence of esterase inhibitor PMSF; assay type: ADME, cell-free; conditions: 10 µM; procedure, shortened: as §2
[4] = Stability in phosphate buffer saline at pH 7.4; assay type: physicochemical
[5] = organism: Homo sapiens; assay: Metabolic stability in human plasma by LC-MS/MS analysis
[6] = Half life in rat at 100 mg/kg, po; assay type: ADME, organism-based; design: dose 100 mg/kg, route oral; conditions: in vivo
[7] = Half life in po dosed rat; assay type: ADME, organism-based; conditions: in vivo
[8] = as §3; assay type: ADME, cell-free; conditions: Sprague-Dawley, with PMSF (esterase inhibitor); procedure, shortened: as §2
[9] = Half life in rat at 100 mg/kg, iv; assay type: ADME, organism-based; design: dose 100 mg/kg, route intravenous; conditions: in vivo
[10] = tested on: Plasma; assay: as §1; assay type: ADME, cell-free; conditions: 10 µM; procedure, shortened: as §2

O=C(CCc1ccccc1)NO
Stability [1]: Stable | half-life at 10 µM [2]: 1.5 h

O=C(/C=C/c1ccccc1)NO
Stability [1]: Stable | half-life at 10 µM [2]: 6.2 h

O=C(NO)C(Cc1ccccc1)C(=O)NCc1ccc(F)cc1 (centres undefined)
Stability [1]: Stable | half-life at 10 µM [2]: 0.8 h | t1/2 [3]: 15 h | half-life [4]: > 24 h | half-life [5]: > 24 h

O=C(NO)/C(=C\c1ccccc1)C(=O)NCc1ccc(F)cc1
Stability [1]: Stable | half-life at 10 µM [2]: 22 h | half-life [4]: > 24 h | half-life [5]: > 24 h

O=C(NCc1ccc(F)cc1)c1cc2ccccc2n(O)c1=O
Stability [1]: Stable | half-life at 10 µM [2]: > 48 h

O=C(CC(=O)NCc1ccc(F)cc1)NO
Stability [1]: Stable | half-life at 10 µM [2]: 10.5 h

CC(C)Cc1ccc(C(=O)N(C)O)cc1
half-life [6]: 0.3 h

CC(C)Cc1ccc(CC(=O)N(C)O)cc1
half-life [6]: < 0.3 h

O=C(NO)/C(=C/c1ccccc1)C(=O)NCc1ccc(F)cc1
Stability [1]: Stable | half-life at 10 µM [2]: 4.1 h | half-life [4]: > 24 h | half-life [5]: > 24 h

CC(=O)N1CCC(C(=O)NO)(S(=O)(=O)c2ccc(Oc3ccc(Cl)cc3)cc2)CC1
half-life [7]: 0.86 h

O=C(COc1ccccc1)NO
Stability [1]: Stable | half-life at 10 µM [2]: 3 h

O=C(CCOc1ccccc1)NO
Stability [1]: Stable | half-life at 10 µM [2]: 1.4 h

O=C(NO)C1(S(=O)(=O)c2ccc(Oc3ccc(Cl)cc3)cc2)CCN(C2CC2)CC1
half-life [7]: 0.74 h

O=C(NO)C1(C(=O)NCc2ccc(F)cc2)CC1
Stability [1]: Stable | half-life at 10 µM [2]: 22.3 h

O=C(Cc1ccc(F)cc1)NC(Cc1ccccc1)C(=O)NO (centres undefined)
Stability [1]: Stable | half-life at 10 µM [2]: 1.3 h

CC(Cc1ccccc1)(C(=O)NO)C(=O)NCc1ccc(F)cc1 (centres undefined)
Stability [1]: Stable | half-life at 10 µM [2]: 3 h

CC(C(=O)NO)C(=O)NCc1ccc(F)cc1 (centres undefined)
Stability [1]: Stable | half-life at 10 µM [2]: 33 h

CC(C)(C(=O)NO)C(=O)NCc1ccc(F)cc1
Stability [1]: Stable | half-life at 10 µM [2]: 19.9 h

O=C(NO)c1ccc(C#CC2CC2)cc1
Stability [1]: Stable | half-life at 10 µM [2]: 4 h

CN(O)C(=O)C(Cc1ccccc1)C(=O)NCc1ccc(F)cc1 (centres undefined)
Stability [1]: Stable | half-life at 10 µM [2]: 0.5 h

CC(C)(C)OC(=O)N[C@H](Cc1ccccc1)C(=O)NO
Stability [1]: Stable | half-life at 10 µM [2]: < 1 h

CCOC(=O)[C@H](CCc1ccccc1)N[C@@H](C)C(=O)N1CCC[C@H]1C(=O)O
half-life at 10 µM [2]: 0.05 h | half-life at 10 µM [8]: > 24 h

CC1(C)ON=C(C(Cc2ccccc2)C(=O)NCc2ccc(F)cc2)O1 (centres undefined)
Stability [1]: Stable | half-life at 10 µM [2]: 1 h

CN(O)C(=O)/C=C/c1ccc2ccccc2c1
half-life [9]: 6 min

CC(C)Cc1ccc(C(C)C(=O)N(C)O)cc1 (centres undefined)
half-life [6]: > 0.3 h

CC(C)Cc1ccc(CCC(=O)N(C)O)cc1
half-life [6]: < 0.3 h

CC(C)Cc1ccc(/C=C/C(=O)N(C)O)cc1
half-life [6]: < 0.3 h

CN1CCC(C(=O)NO)(S(=O)(=O)c2ccc(Oc3ccc(Cl)cc3)cc2)CC1
half-life [7]: 1.25 h

CCN1CCC(C(=O)NO)(S(=O)(=O)c2ccc(Oc3ccc(Cl)cc3)cc2)CC1
half-life [7]: 1.19 h

O=C(NO)C1(S(=O)(=O)c2ccc(Oc3ccc(Cl)cc3)cc2)CCNCC1
half-life [7]: 1.8 h

O=C(NO)c1ccccc1 [BENZOHYDROXAMATE]
Stability [1]: Stable | half-life at 10 µM [2]: > 24 h

CC(C)Cc1ccc(C(C)C(=O)NO)cc1 (centres undefined) [IBUPROXAM]
half-life [6]: 0.3 h

O=C(Cc1ccccc1)NO [PHENYLACETOHYDROXAMIC ACID]
Stability [1]: Stable | half-life at 10 µM [2]: > 24 h

O=C(CCCc1ccccc1)NO [PHENYLBUTYRYLHYDROXAMIC ACID]
Stability [1]: Stable | t1/2 [10]: 2 h

O=C(CCCCCCC(=O)Nc1ccccc1)NO [VORINOSTAT]
half-life at 10 µM [2]: 9.7 h
